Experimental findings from ChEMBL document CHEMBL6092210, “Synthesis, in vitro and in vivo biological evaluation of novel dual compounds targeting both acetylcholinesterase and serotonergic 5-HT4 receptors with potential interest in the treatment of Alzheimer's disease” (Eur J Med Chem, 2024) are described below.

pIC50: −log10 of the molar value.

One may read the pIC50 as the IC50 on a negative log10 scale, so that one unit is a factor of ten. Higher therefore signals a low IC50. The term Vd denotes a proportionality between amount in the body and measured concentration, not a real space. Read a high Vd as extensive tissue distribution. Broadly, the half-life is the time needed for the level to fall by half in the phase considered. A high value points to slow loss. One may read the MRT as the average time that molecules of a dose stay in the body.

Series [1] in a line: Toxicity in C57BL/6 mouse assessed as memory impairment at 0.3 mg/kg, ip incubated for 30 mins by novel object recognition test. It counts as organism-based. The following applies: in vivo, 0.5 h.
Series [2] can be described thus: Toxicity in C57BL/6 mouse assessed as spontaneous locomotor activity at 10 mg/kg, ip incubated for 30 mins. The following applies: in vivo, 0.5 h. In kind it is organism-based.
The nature of series [3]: Drug metabolism in dog liver microsome measured at 10 mins by UPLC/QE-orbitrap-MS method. Conditions: microsomes. In kind it is ADME, Canis lupus familiaris. The gist of the method: (§1)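 Test compound as fumarate salt incubated with human, dog, mouse or rat liver microsomes over 0–60 min. Parent remaining measured by UPLC/QE-orbitrap-MS as relative LC/MS peak area (% of 0 min), n = 1.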
Background: Liver microsomes are vesicles of endoplasmic reticulum, rich in cytochrome P450 enzymes.

The nature of series [4]: Drug metabolism in rat liver microsome measured at 10 mins by UPLC/QE-orbitrap-MS method. It counts as ADME. Conditions: microsomes. The gist of the method: as §1
The nature of series [5]: Drug metabolism in human liver microsome measured at 20 mins by UPLC/QE-orbitrap-MS method. The following applies: microsomes. In kind it is ADME. The gist of the method: as §1
The nature of series [6]: Drug metabolism in human liver microsome measured at 40 mins by UPLC/QE-orbitrap-MS method. In kind it is ADME. The following applies: microsomes. The gist of the method: as §1
The nature of series [7]: Drug metabolism in dog liver microsome measured at 40 mins by UPLC/QE-orbitrap-MS method. It counts as ADME, Canis lupus familiaris. Conditions: microsomes. The method in brief:
as §1

The nature of series [8]: Drug metabolism in mouse liver microsome measured at 40 mins by UPLC/QE-orbitrap-MS method. It counts as ADME. The following applies: microsomes. The method in brief:
as §1

Series [9] can be described thus: Drug metabolism in human liver microsome measured at 60 mins by UPLC/QE-orbitrap-MS method. Conditions: microsomes, 1 h. It counts as ADME. The method in brief:
as §1

The nature of series [10]: Drug metabolism in dog liver microsome measured at 60 mins by UPLC/QE-orbitrap-MS method. Conditions: microsomes, 1 h. It counts as ADME, Canis lupus familiaris. The gist of the method:
as §1

Series [11] addresses T1, Cytochrome P450 1A2 (Homo sapiens, UniProt P05177).
T1 sequence (P05177 whole entry): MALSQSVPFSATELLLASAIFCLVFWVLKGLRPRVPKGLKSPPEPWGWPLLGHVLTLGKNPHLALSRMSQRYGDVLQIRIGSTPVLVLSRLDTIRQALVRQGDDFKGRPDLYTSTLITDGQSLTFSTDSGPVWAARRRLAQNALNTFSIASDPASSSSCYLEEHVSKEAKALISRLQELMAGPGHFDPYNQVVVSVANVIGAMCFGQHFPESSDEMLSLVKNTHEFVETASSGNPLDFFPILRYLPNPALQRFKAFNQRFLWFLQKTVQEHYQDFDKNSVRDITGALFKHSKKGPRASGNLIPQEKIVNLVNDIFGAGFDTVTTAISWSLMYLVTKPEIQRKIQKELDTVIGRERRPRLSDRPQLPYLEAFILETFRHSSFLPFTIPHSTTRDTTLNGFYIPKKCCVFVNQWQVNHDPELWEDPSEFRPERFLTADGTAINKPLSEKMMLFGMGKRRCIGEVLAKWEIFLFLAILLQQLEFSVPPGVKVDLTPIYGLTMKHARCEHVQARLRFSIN
The series is described as follows: Inhibition of CYP1A2 in human liver microsomes using phenacetin as substrate. In kind it is ADME, Microsome. The method in brief:
(§2)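 Human liver microsomes with a cocktail of CYP-specific probe substrates; metabolite formation monitored for each probe reaction. Test compound (fumarate) at 0.01, 0.1, 1, 10 and 100 μM. Control inhibitors run at a single concentration for each probe reaction. IC50 estimated.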

Series [12] deals with Cytochrome P450 2C9 (Homo sapiens, UniProt P11712). The series is described as follows: Inhibition of CYP2C9 in human liver microsomes using diclofenac as substrate. It counts as ADME, Microsome. The gist of the method:
as §2

The target of series [13] is Cytochrome P450 3A4 (Homo sapiens, UniProt P08684). The series is described as follows: Inhibition of CYP3A4 in human liver microsomes using Testosterone as substrate. In kind it is ADME, Microsome. The gist of the method: as §2
A short description of series [14]: Volume of distribution in C57BL6 mouse at 0.3 to 3 mg/kg, iv. In kind it is ADME, organism-based. The following applies: in vivo, dose 0.3-3 mg/kg. The method in brief:
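Pharmacokinetics in C57Bl6 mice given the compound iv at 0.3, 1 or 3 mg/kg in 0.9 % saline (10 mL/kg), three animals per dose. Terminal cardiac blood taken under isoflurane at six time points. Plasma analyzed by UHPLC–MS/MS (LLOQ 1 ng/mL). Parameters derived by non-compartmental analysis.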

The nature of series [15]: Half life in Wistar rat at 0.3 to 3 mg/kg, iv. It counts as ADME, organism-based. The following applies: in vivo, dose 0.3-3 mg/kg. The method in brief:
(§3)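 Single iv dose of 0.3, 1 or 3 mg/kg in 0.9 % saline, three animals per dose (C57Bl6 mice, Wistar rats). Terminal cardiac-puncture blood under isoflurane at six time points. Plasma protein-precipitated and assayed by UHPLC–MS/MS (LLOQ 1 ng/mL). Parameters from non-compartmental analysis.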

Series [16] can be described thus: MRT in Wistar rat at 0.3 to 3 mg/kg, iv. It counts as ADME, organism-based. The following applies: in vivo, dose 0.3-3 mg/kg. The gist of the method: as §3

Sequence of Cytochrome P450 3A4 (P08684 whole entry): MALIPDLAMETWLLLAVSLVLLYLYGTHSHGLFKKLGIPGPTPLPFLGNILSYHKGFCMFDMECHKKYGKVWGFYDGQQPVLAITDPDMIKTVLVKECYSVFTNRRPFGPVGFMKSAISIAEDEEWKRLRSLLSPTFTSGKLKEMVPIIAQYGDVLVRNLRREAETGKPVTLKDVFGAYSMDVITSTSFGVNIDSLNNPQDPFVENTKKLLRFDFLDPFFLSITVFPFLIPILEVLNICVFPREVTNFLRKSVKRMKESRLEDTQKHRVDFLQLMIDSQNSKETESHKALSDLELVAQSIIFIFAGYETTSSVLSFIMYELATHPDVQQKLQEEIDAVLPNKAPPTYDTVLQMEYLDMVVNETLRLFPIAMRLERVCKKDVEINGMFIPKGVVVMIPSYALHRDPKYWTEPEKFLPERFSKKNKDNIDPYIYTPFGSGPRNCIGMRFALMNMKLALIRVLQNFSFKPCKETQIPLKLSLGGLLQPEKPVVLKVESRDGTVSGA
Sequence of Cytochrome P450 2C9 (P11712 whole entry): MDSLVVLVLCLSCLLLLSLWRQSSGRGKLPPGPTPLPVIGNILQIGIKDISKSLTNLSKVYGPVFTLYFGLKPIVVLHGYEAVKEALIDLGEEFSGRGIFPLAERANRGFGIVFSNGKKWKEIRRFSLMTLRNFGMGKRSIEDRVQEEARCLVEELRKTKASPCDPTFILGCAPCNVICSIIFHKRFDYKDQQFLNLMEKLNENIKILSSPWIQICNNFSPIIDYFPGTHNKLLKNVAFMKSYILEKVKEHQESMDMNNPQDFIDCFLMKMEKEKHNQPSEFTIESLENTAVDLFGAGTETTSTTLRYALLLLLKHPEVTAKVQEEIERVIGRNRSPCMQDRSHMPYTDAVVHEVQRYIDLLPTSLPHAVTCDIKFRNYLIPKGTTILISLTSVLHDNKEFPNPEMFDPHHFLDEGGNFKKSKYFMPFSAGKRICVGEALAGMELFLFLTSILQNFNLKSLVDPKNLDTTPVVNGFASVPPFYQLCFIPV

On to `COc1cc(N)c(F)cc1C(=O)CCC1CCN(CC2CCCCC2)CC1.O=C(O)/C=C/C(=O)O`, for which the Activity result in series [1] and in [2] was “Non-toxic” in each case. Further, the Drug metabolism was determined as 77% in [3]; 26% in series [4]; 78% in [5]; 63% in series [6]; 40% in series [7]; 25% in series [8]. Moreover, the Drug metabolism in [9] was found to be 59%; in [10] it was 29%. Besides, the figures for the negative logarithm of the IC50 (pIC50) in [11], in [12] and in series [13] were 4.08, < 4.00 and 5.10, respectively. The Vd in series [14] came to 3.6 L/kg. For the same molecule, in [15], the half-life is 46.1 min. Further, in series [16], the MRT amounted to 69 min.
